Laboratory results published in ChEMBL document CHEMBL1671718, “Anti-Pseudomonas activity of frog skin antimicrobial peptides in a Caenorhabditis elegans infection model: a plausible mode of action in vitro and in vivo” (Antimicrob Agents Chemother, 2010).
≈ marks a conversion by molar mass, not a printed value. Calls of active or inactive are those of the source. The rule behind the calls is not given here. Where a SMILES comes first, the peptide text is derived from it.

Legend:
Pseudomonas aeruginosa [1] = test: Antibacterial activity against multidrug-resistant Pseudomonas aeruginosa clinical isolate by broth microdilution method; type: functional
Procedure, shortened: (§1)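 Adapted CLSI broth microdilution in Mueller-Hinton broth; mid-log bacteria at 2 × 10^6 CFU/ml mixed 1:1 with peptide dilutions (2-fold series from 20% ethanol stocks, 1–64 μM). Growth read by absorbance at 595 nm after 18–20 h at 37°C; MIC = lowest concentration giving 100% growth inhibition.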

Pseudomonas aeruginosa [2] = test: Bactericidal activity against multidrug-resistant Pseudomonas aeruginosa clinical isolate assessed as concentration required for >= 3 log10 CFU/ml reduction in viable bacteria in Mueller-Hinton broth after 90 mins; type: functional; details: 1.5 h
Procedure, shortened: (§2)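 Exponential-phase bacteria resuspended at 1 × 10^7 CFU/ml in MHB or PBS; 10 μl incubated with 2-fold peptide dilutions (2–64 μM) in 100 μl, 37°C, 90 min, then plated on LB agar and counted after overnight growth. Value = concentration giving ≥3 log10 CFU/ml reduction. Solvent control 0.6% ethanol.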

Pseudomonas aeruginosa [3] = test: Bactericidal activity against multidrug-resistant Pseudomonas aeruginosa clinical isolate assessed as concentration required for >= 3 log10 CFU/ml reduction in viable bacteria in phosphate-buffer saline containing 150 mM sodium salt after 90 mins; type: functional; details: 1.5 h; procedure, shortened: as §2
Pseudomonas aeruginosa [4] = test: Antibacterial activity against multidrug-resistant Pseudomonas aeruginosa clinical isolate assessed as reduction in viable bacterial count at MIC after 5 mins by time-kill analysis; type: functional
Procedure, shortened: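 Bacteria grown in MHB at 37°C, diluted into PBS (about 1 × 10^5 CFU in 100 μl), incubated at 37°C with peptide at its MIC; 10 μl samples taken at intervals, diluted in MHB, plated on LB agar, CFU counted after overnight growth. Controls untreated or 0.6% ethanol solvent; three independent experiments, mean ± SD.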

[5] = Toxicity in human RBC assessed as hemolytic activity upto 64 uM; type: cell-based; details: erythrocyte
Procedure, shortened: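 Fresh erythrocytes from healthy human donors, washed three times in 0.9% NaCl, used as a 5% (vol/vol) final suspension. Peptides were dissolved in 20% ethanol and tested at 2 to 64 μM, with agitation at 37°C for 40 min. Hemoglobin release was read as supernatant absorbance at 540 nm. The blank was solvent at 0.6% final; hypotonic lysis gave 100%.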

Pseudomonas aeruginosa [6] = test: Antibacterial activity against multidrug-resistant Pseudomonas aeruginosa clinical isolate infected in Caenorhabditis elegans assessed as worm survival at 0.01 nM after 48 hrs; type: functional, organism-based
Caenorhabditis elegans = test: Toxicity in multidrug-resistant Pseudomonas aeruginosa clinical isolate infected Caenorhabditis elegans induction of worm mortality at >0.01 nM after 48 hrs; type: organism-based; details: in vivo
Pseudomonas aeruginosa [7] = test: Antibacterial activity against multidrug-resistant Pseudomonas aeruginosa clinical isolate infected in Caenorhabditis elegans assessed as increase in worm survival at 0.3 nM after 40 hrs relative untreated control; type: functional
Procedure, shortened: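 N2 young adults infected 6 h at 25°C on modified NGM lawns of clinical isolate, washed in M9, 15 worms/well in 50 μl S medium with E. coli OP50 plus peptide (0.3 or 0.01 nM depending on peptide); 40 h at 25°C. Dead = no movement or muscle tone; at least three experiments, mean ± SD.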

Pseudomonas aeruginosa [8] = test: Antibacterial activity against multidrug-resistant Pseudomonas aeruginosa clinical isolate infected in Caenorhabditis elegans assessed as reduction in viable bacterial count in intestinal lumen after 24 hrs by agar plate assay relative to untreated worm; type: functional
Procedure, shortened: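 Worms infected 6 h, then on OP50 NGM plates with 0.5 nM peptide added. Before and after 1 day, 10 worms per replicate washed three times in M9 with 20 μg/ml gentamicin, lysed in M9–1% Triton X-100, and plated on LB with 100 μg/ml ampicillin; CFU counted after overnight growth at 37°C. At least three experiments.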

Pseudomonas aeruginosa [9] = test: Antibacterial activity against multidrug-resistant Pseudomonas aeruginosa clinical isolate infected in Caenorhabditis elegans assessed as increase in worm survival within 6 days agar plate assay relative to untreated worm; type: functional
Procedure, shortened: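 Worms infected 6 h, washed in M9, 15 per 3.5-cm NGM plate with E. coli OP50, moved daily to fresh plates freshly spread with 200 μl of 0.5 nM peptide. Death scored as absence of touch-provoked movement over 6 days versus untreated infected worms; at least three experiments.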

Pseudomonas aeruginosa [10] = test: Antibacterial activity against Pseudomonas aeruginosa ATCC 15692 by broth microdilution method; type: functional; procedure, shortened: as §1
Pseudomonas aeruginosa [11] = test: Antibacterial activity against Pseudomonas aeruginosa ATCC 15692 expressing GFP infected in Caenorhabditis elegans assessed as reduction in viable bacterial count in intestinal lumen after 90 mins by fluorescence microscopy; type: functional, organism-based
Procedure, shortened: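 Nematodes infected 16 h with GFP-expressing ATCC 15692 (plasmid pSMC21, ampicillin-selected), moved to OP50 NGM plates with or without 0.5 nM peptide; after 90 min, gut fluorescence viewed by epifluorescence stereomicroscopy (GFP2 filter, ×60).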

Pseudomonas aeruginosa [12] = test: Induction of membrane permeation on multidrug-resistant Pseudomonas aeruginosa clinical isolate infected in Caenorhabditis elegans assessed as increase in membrane permeability assessed as increase in membrane permeability by Sytox green dye influx assay; type: functional, organism-based
Procedure, shortened: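 N2 adults infected 16 h, washed in M9, held about 24 h at 25°C on K medium agar to expand gut bacteria (about 1,000 CFU/worm). 200 worms per well in 300 μl K medium with 1 μM Sytox Green, 5 min in the dark; 10 nM peptide added, fluorescence (485/535 nm) read at 25°C until plateau (about 40 min). Controls: 0.3% ethanol-treated infected worms and uninfected worms; two experiments.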

Escherichia coli = test: Induction of membrane permeation on GFP expressing Escherichia coli OP50 infected in Caenorhabditis elegans assessed as increase in membrane permeability assessed as increase in membrane permeability after 16 hrs post dose by Sytox green dye influx assay; type: functional, organism-based
[13] = Toxicity in human RBC assessed as hemolytic activity at 64 uM; type: cell-based, Erythrocyte; details: red blood cells, read-out: Activity
[14] = Toxicity in human RBC assessed as hemolytic activity <32 to 64 uM; type: cell-based; details: erythrocyte
[15] = Toxicity in human RBC assessed as hemolytic activity at 32 uM; type: cell-based, Erythrocyte; details: red blood cells, read-out: Activity

Row | SMILES | MIC (Pseudomonas aeruginosa [1]) [µM] | MIC (Pseudomonas aeruginosa [2]) [µM] | MIC (Pseudomonas aeruginosa [3]) [µM] | CFU/ml (Pseudomonas aeruginosa [4]) | Activity [5] | Activity (Pseudomonas aeruginosa [6]) | Activity (Caenorhabditis elegans) | fold change (FC) (Pseudomonas aeruginosa [7]) | fold change (FC) (Pseudomonas aeruginosa [8]) | fold change (FC) (Pseudomonas aeruginosa [9]) | MIC (Pseudomonas aeruginosa [10]) [µM] | Activity (Pseudomonas aeruginosa [11]) | Activity (Pseudomonas aeruginosa [12]) | Activity (Escherichia coli) | hemolysis at 64 µM [13] [%] | Activity [14] | hemolysis at 32 µM [15] [%] | Activity (Pseudomonas aeruginosa [8])
1 | CC[C@H](C)[C@H](NC(=O)CN)C(=O)N[C@@H](Cc1ccccc1)C(=O)N[C@@H](CO)C(=O)N[C@@H](CCCCN)C(=O)N[C@@H](CC(C)C)C(=O)N[C@@H](C)C(=O)NCC(=O)N[C@@H](CCCCN)C(=O)N[C@@H](CCCCN)C(=O)N[C@H](C(=O)N[C@@H](CCCCN)C(=O)N[C@@H](CC(N)=O)C(=O)N[C@@H](CC(C)C)C(=O)N[C@@H](CC(C)C)C(=O)N[C@H](C(=O)N[C@@H](CO)C(=O)NCC(=O)N[C@@H](CC(C)C)C(=O)N[C@@H](CCCCN)C(=O)NCC(N)=O)[C@@H](C)CC)[C@@H](C)CC (H-GIFSKLAGKKIKNLLISGLKG-NH2) | 4 (≈ 8.74 µg/mL) | 16 (≈ 35 µg/mL) | 4 | 998000 | Non-toxic | inactive |  |  |  |  |  |  |  |  |  |  |  | 
2 | CC[C@H](C)[C@H](NC(=O)[C@H](CCCNC(=N)N)NC(=O)CNC(=O)[C@H](CC(C)C)NC(=O)[C@H](Cc1ccccc1)NC(=O)[C@H](CCCCN)NC(=O)[C@H](CO)NC(=O)[C@H](Cc1ccccc1)NC(=O)[C@H](Cc1c[nH]c2ccccc12)NC(=O)[C@H](CCC(N)=O)NC(=O)[C@@H](NC(=O)[C@@H](N)Cc1ccccc1)C(C)C)C(=O)N[C@@H](CC(C)C)C(N)=O [TEMPORIN L] (H-FVQWFSKFLGRIL-NH2) | 64 (≈ 105 µg/mL) | > 64 | 16 |  |  | inactive | Toxic |  |  |  |  |  |  |  |  |  |  | 
3 | CC[C@H](C)[C@H](NC(=O)CN)C(=O)N[C@@H](Cc1ccccc1)C(=O)N[C@@H](CO)C(=O)N[C@@H](CCCCN)C(=O)N[C@@H](CC(C)C)C(=O)N[C@@H](C)C(=O)NCC(=O)N[C@@H](CCCCN)C(=O)N[C@@H](CCCCN)C(=O)N[C@@H](CC(C)C)C(=O)N[C@@H](CCCCN)C(=O)N[C@@H](CC(N)=O)C(=O)N[C@@H](CC(C)C)C(=O)N[C@@H](CC(C)C)C(=O)N[C@H](C(=O)N[C@@H](CO)C(=O)NCC(N)=O)[C@@H](C)CC (H-GIFSKLAGKKLKNLLISG-NH2) | 8 (≈ 15.1 µg/mL) | 64 (≈ 121 µg/mL) | 16 | 950000 | Non-toxic | inactive |  | 4 | 5 | 2 | 8 (≈ 15.1 µg/mL) | Active | Active | inactive |  |  |  | 
4 | CC[C@H](C)[C@H](NC(=O)CNC(=O)[C@H](CO)NC(=O)[C@H](CC(C)C)NC(=O)[C@@H](NC(=O)[C@H](CCCCN)NC(=O)CNC(=O)[C@@H](NC(=O)[C@H](CC(C)C)NC(=O)[C@@H]1CCCN1C(=O)[C@H](CC(C)C)NC(=O)[C@@H](N)Cc1ccccc1)[C@@H](C)CC)C(C)C)C(=O)N[C@@H](CC(C)C)C(N)=O (H-FLPLIGKVLSGIL-NH2) | > 64 | > 64 | > 64 |  |  | inactive |  |  |  |  |  |  |  |  | 12 | Non-toxic |  | 
5 | CC[C@H](C)[C@H](NC(=O)[C@@H]1CCCN1C(=O)[C@H](CC(C)C)NC(=O)[C@@H](N)CC(C)C)C(=O)N[C@H](C(=O)NCC(=O)N[C@@H](CC(N)=O)C(=O)N[C@@H](CC(C)C)C(=O)N[C@@H](CC(C)C)C(=O)N[C@@H](CCCCN)C(=O)N[C@@H](CO)C(=O)N[C@@H](CC(C)C)C(=O)N[C@@H](CC(C)C)C(N)=O)C(C)C (H-LLPIVGNLLKSLL-NH2) | > 64 | > 64 | > 64 |  |  | inactive |  | 4 |  |  | > 64 | Active |  |  |  | Non-toxic | 5 | Active
